Where “and” joins values, the source holds several entries; their conditions need not be identical. Equal entries are not always repeated. Calls of active or inactive are those of the source. Rule as the data show it, unless noted: active = inhibition above about 30%; inactive = the rest.
What was measured:
[1] = reduced viability of SK-BR-3 breast cancer cells – cell-based, 24 h, human, pilot screen (AID 572;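 active = viability at or below 10% of carrier control in both of two separate runs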;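 also: compound exposure lasted between 18 and 24 h rather than exactly 24 h; 100% = carrier-treated control wells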); settings: SK-BR-3 viability, CellTiter-Glo luminescence, at 10 µM, stronger effect = lower value
[2] = HUVEC growth inhibition – cell-based, human, primary screen (AID 575;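 active = viability at or below 30% in both replicate assays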;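 also: 100% = median of untreated cell wells with 0.1% DMSO on each plate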); settings: HUVEC proliferation, CellTiter-Glo luminescence, 72 h; at 10 µM; stronger effect = lower value
In short: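 Assay system: primary human umbilical vein endothelial cells / Buffer or medium: endothelial basal medium with 2% FBS plus growth supplements / Compound dosing: one dose, 10 µM final, 0.1% DMSO / Timing: 72 h treatment at 37 °C / Signal: CTG luminescence / Benchmarks: 32 DMSO-only cell-control wells (high), 32 MePR drug-control wells (low) per plate / Plate: collagen-coated 384-well format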

[3] = H69AR cell proliferation blockers – human, duplicate replicates, primary screen (AID 580;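 active = viability at or under a set limit in both replicates, limit being median viability minus 3 SD, cut at about 48% in these data, passing the limit was not always enough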;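 also: 100% = mean luminescence of untreated wells and 0% = no signal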); settings: H69AR lung tumor cells viability, ATP luminescence, 72 h; at 10 µM; stronger effect = lower value
[4] = MRP1 drug-resistance reversers in H69AR cells – cell-based, doxorubicin co-treatment, pilot screen (AID 601;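 active = viability loss from added drug above about 55%, and viability with drug at most 40%, in both replicates, limit read from the data, passing the limit was not always enough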); settings: CellTiter-Glo, 72 h, at 10 µM; for differential viability (reversal): stronger effect = higher value
[5] = yeast transport mutant growth inhibition pilot in 384-well plates, post-Golgi transport modulator project (AID 636; in the data active = inhibition above about 31%); settings: absorbance 615 nm, about 18 h, stronger effect = higher value
[6] = growth suppression of yeast trafficking mutant, preliminary HTS, modulators of trafficking downstream of Golgi apparatus project, 1536-format plate, OD 615 nm (AID 637); settings: yeast transport mutant growth, absorbance 615 nm, 18 h; stronger effect = higher value
[7] = H69AR cells + 2 uM doxorubicin, measured here: viability with 2 uM doxorubicin, stronger effect = lower value
[8] = H69AR cells, compound alone cytotoxicity

| SMILES | viability [1] | viability [2] | viability [3] | differential viability (reversal) ([4]; H69AR cells + 2 uM doxorubicin) | viability [4, 7] | viability [4, 8] | inhibition [5] | inhibition [6] |
| --- | --- | --- | --- | --- | --- | --- | --- | --- |
| CC1CCCc2sc3nc(NCc4ccco4)n4ncnc4c3c21 (stereo not drawn) | 104% (inactive) | 79.2% (inactive) | 83.3% (inactive) | -1.71% (inactive) | 85% | 83.3% | -3.97% (inactive) | 20.3% (inactive) |
| COc1ccc2cc(C#N)c(N3CCN(Cc4nnnn4CCC(C)C)CC3)nc2c1 | 89% (inactive) | 64.5% (inactive) | 79.4% (inactive) | 8.18% (inactive) | 71.2% | 79.4% | -2.93% (inactive) | 2.73% (inactive) |
| CC(=O)NCCCCCCNC(C)=O | 125% (inactive) | 100% (inactive) | 94.5% (inactive) | 5.61% (inactive) | 88.9% | 94.5% | 4.94% (inactive) | -1.17% (inactive) |
| O=C(CN1CCC(O)(c2ccc3c(c2)OCO3)CC1)OC1CCCCC1 | 83% (inactive) | 103% (inactive) | 96.8% (inactive) | 3.36% (inactive) | 93.4% | 96.8% | -7.3% (inactive) | 2.73% (inactive) |
| NS(=O)(=O)c1ccc(NC(=O)CSc2nnc(Cc3cccs3)n2-c2ccccc2)cc1 | 57% (inactive) | 93.6% (inactive) | 93.3% (inactive) | 4.08% (inactive) | 89.2% | 93.3% | -7.53% (inactive) | 2.18% (inactive) |
| CCC1Oc2ccc(C)cc2N(CC(=O)NCCCN2CCCCC2CC)C1=O (stereo not drawn) | 99% (inactive) | 83.7% (inactive) | 87.5% (inactive) | -6.5% (inactive) | 93.9% | 87.5% | -0.78% (inactive) | -0.66% (inactive) |
| NC(N)=NC(=O)c1nc(Cl)c(N)nc1N | 117% (inactive) | 86.5% (inactive) | 91.2% (inactive) | -4.34% (inactive) | 95.5% | 91.2% | -2.34% (inactive) | 1.67% (inactive) |
| Cc1ccc(C)c(CSc2nnc(CCN)o2)c1 | 101% (inactive) | 41.5% (inactive) | 71.2% (inactive) | -20.6% (inactive) | 91.8% | 71.2% | -7.67% (inactive) | 5.45% (inactive) |
| CCOc1ccccc1OCCCCN1CCCC1 | 87% (inactive) | 109% (inactive) | 91.5% (inactive) | 2.1% (inactive) | 89.4% | 91.5% | -2.21% (inactive) | -1.97% (inactive) |
| COc1ccc(Cl)cc1NC(=O)CSc1nncn1-c1cccnc1 | 92% (inactive) | 102% (inactive) | 88.3% (inactive) | 2.01% (inactive) | 86.3% | 88.3% | -7.07% (inactive) | -3.27% (inactive) |
| c1coc(CN(Cc2cccs2)Cc2nnnn2C2CCCCC2)c1 | 74% (inactive) | 83.2% (inactive) | 75.7% (inactive) | -4.73% (inactive) | 80.4% | 75.7% | -3.84% (inactive) | 0% (inactive) |
| CCOC(=O)c1c(NC(=O)OC)sc2c1CCC2 | 129% (inactive) | 89.7% (inactive) | 87.1% (inactive) | -0.775% (inactive) | 87.9% | 87.1% | 0.65% (inactive) | -4.75% (inactive) |
| O=C(NCCN1CCOCC1)NC1(C(F)(F)F)Oc2ccc(Cl)cc2O1 (stereo not drawn) | 107% (inactive) | 57.1% (inactive) | 22.6% (active) | -16.8% (inactive) | 39.5% | 22.6% | -7.53% (inactive) | 0% (inactive) |
| CC(CCc1ccccc1)NC(=O)CSc1nc(N)cc(N)n1 (stereo not drawn) | 114% (inactive) | 96.6% (inactive) | 94.7% (inactive) | 4.75% (inactive) | 90% | 94.7% | -0.68% (inactive) | -1.45% (inactive) |
| O=S(=O)(c1ccc(N2CCN(c3ccc(F)cc3)CC2)cc1)N1CCCC1 | 111% (inactive) | 77.2% (inactive) | 75.7% (inactive) | -4.83% (inactive) | 80.6% | 75.7% | -0.91% (inactive) | 15.4% (inactive) |
| Cc1nn(C(=O)c2ccccc2)c2c1C(=O)CC(C)(C)C2 | 76% (inactive) | 95.8% (inactive) | 94.7% (inactive) | 1.29% (inactive) | 93.4% | 94.7% | -7.12% (inactive) | 0.73% (inactive) |
| Nc1nc(Cl)nc2c1ncn2[C@H]1C[C@H](O)[C@@H](CO)O1 | 116% (inactive) and 105% (inactive) | 67% (inactive) and 36.3% (inactive) | 93.8% (inactive) | -9.28% (inactive) and -31.8% (inactive) | 103% and 81.2% | 93.8% and 49.4% | 2.34% (inactive) and 0.52% (inactive) | 1% (inactive) and -1% (inactive) |
| CCN(CC)CCOC(=O)C1(C2CCCCC2)CCCCC1 | 114% (inactive) | 72.7% (inactive) | 86.3% (inactive) | 3.1% (inactive) | 83.2% | 86.3% | -2.6% (inactive) | -3.33% (inactive) |

| SMILES | viability [1] | viability [2] | viability [3] | differential viability (reversal) ([4]; H69AR cells + 2 uM doxorubicin) | viability [4, 7] | viability [4, 8] | inhibition [5] | inhibition [6] |
| --- | --- | --- | --- | --- | --- | --- | --- | --- |
| COc1ccccc1N1CCN(C(=O)CN(Cc2ccc(Cl)cc2)S(C)(=O)=O)CC1 | 91% (inactive) | 88.7% (inactive) | 99.8% (inactive) | 4.09% (inactive) | 95.7% | 99.8% | -5.45% (inactive) | -0.49% (inactive) |
| Nc1cccc(C(=O)O)c1 | 129% (inactive) | 98.2% (inactive) | 94.8% (inactive) | 7.12% (inactive) | 87.7% | 94.8% | 1.82% (inactive) | 0.33% (inactive) |
| N#Cc1ccc(CSc2nnc(-c3cccs3)n2-c2ccccc2)cc1 | 78% (inactive) | 78% (inactive) | 78% (inactive) | 34.1% (inactive) | 44% | 78% | -0.82% (inactive) | -7.1% (inactive) |
| COc1ccc(/C=C/C(=O)Nc2ccccc2C(=O)O)cc1OC | 104% (inactive) | 64.4% (inactive) | 94.7% (inactive) | 0.56% (inactive) | 94.1% | 94.7% | 0.78% (inactive) | -1.83% (inactive) |
| CCOC(=O)c1cccc(NC(=O)CSc2nnc(-c3cccnc3)n2C)c1 | 99% (inactive) | 107% (inactive) | 98.3% (inactive) | 5.64% (inactive) | 92.7% | 98.3% | -3.38% (inactive) | -0.73% (inactive) |
| COc1ccccc1OCc1ccc(C(=O)N2CCN(C(=O)c3ccco3)CC2)cc1 | 116% (inactive) | 111% (inactive) | 99.2% (inactive) | 5.35% (inactive) | 93.9% | 99.2% | -4.13% (inactive) | -9.82% (inactive) |
| Cc1c(NC(=O)C(C)Oc2ncnc3ccccc23)c(=O)n(-c2ccccc2)n1C (stereo not drawn) | 115% (inactive) | 91.9% (inactive) | 97% (inactive) | 7.01% (inactive) | 90% | 97% | -4.42% (inactive) | -3.28% (inactive) |
| CC(=O)Nc1ccc(Cc2ccncc2)cc1 | 105% (inactive) | 90.2% (inactive) | 96.1% (inactive) | 8.84% (inactive) | 87.3% | 96.1% | -4.8% (inactive) | -4.36% (inactive) |
| COCc1nnc(SCC(=O)NC(C)c2ccccc2)n1-c1ccccc1 (stereo not drawn) | 84% (inactive) | 101% (inactive) | 100% (inactive) | -5.31% (inactive) | 105% | 100% | -4.66% (inactive) | 1.27% (inactive) |
| COc1ccc(CC(=O)Nc2c3c(nn2-c2cccc(Cl)c2)CS(=O)C3)cc1 (stereo not drawn) | 111% (inactive) | 95.6% (inactive) | 104% (inactive) | 14.5% (inactive) | 89.5% | 104% | -2.73% (inactive) | -1.97% (inactive) |
| CCN(CC(=O)Nc1ccc2c(c1)OCCO2)Cc1cc(=O)oc2cc(C)c(C)cc12 | 93% (inactive) | 82.2% (inactive) | 73.8% (inactive) | 5.8% (inactive) | 68% | 73.8% | -5.75% (inactive) | 3.09% (inactive) |
| CCN(C(C)=O)c1nnc(CSc2nc3ccccc3s2)s1 | 114% (inactive) | 72.5% (inactive) | 100% (inactive) | 13.3% (inactive) | 86.7% | 100% | -0.52% (inactive) | -2.95% (inactive) |
| COc1ccc(-c2oc3ncn(CCN4CCOCC4)c(=N)c3c2-c2ccc(OC)cc2)cc1 | 82% (inactive) | 88.9% (inactive) | 24% (active) | 2.45% (inactive) | 21.5% | 24% | -4.73% (inactive) | -2.55% (inactive) |
| Cc1c(C=NCCOCc2ccccc2)cnn1C | 92% (inactive) | 109% (inactive) | 96.2% (inactive) | 14% (inactive) | 82.2% | 96.2% | 0% (inactive) | -0.48% (inactive) |
| COc1cc(-c2nc(S(=O)(=O)c3ccc(C)cc3)c(N(C)C)o2)cc(OC)c1OC | 71% (inactive) | 93.2% (inactive) | 87.9% (inactive) | 1.51% (inactive) | 86.3% | 87.9% | -8.4% (inactive) | -1.09% (inactive) |
| CCCC1(C(=O)OC)NC(c2cc(OC)c(OC)c(OC)c2)C2C(=O)N(CC)C(=O)C21 (stereo not drawn) | 67% (inactive) | 98.3% (inactive) | 88.9% (inactive) | -1.5% (inactive) | 90.4% | 88.9% | -4.93% (inactive) | 21.4% (inactive) |
| Cc1cc(-c2ccccc2)nc(SCc2ccc(C(=O)O)o2)n1 | 121% (inactive) | 103% (inactive) | 97.5% (inactive) | 5.94% (inactive) | 91.6% | 97.5% | -5.6% (inactive) | 0.73% (inactive) |
| CCOc1cc(C(=O)Nc2ncccn2)cc(OCC)c1OCC | 117% (inactive) | 105% (inactive) | 87.5% (inactive) | 4.8% (inactive) | 82.7% | 87.5% | -2.86% (inactive) | 5.08% (inactive) |
